In ChEMBL document CHEMBL4043176, “Synthesis of 3-[4-(dimethylamino)phenyl]alkyl-2-oxindole derivatives and their effects on neuronal cell death” (Bioorg Med Chem Lett, 2017):
The source made the active and inactive calls. The rule behind the calls is not given here.

Experiments:
HT-22 [1] = assay: Cytotoxicity against mouse HT22 cells up to 100 uM after 24 hrs by LDH-release assay; type: cell-based; settings: ht-22, 24 h
Summary of the method: (§1)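 HT22 cells exposed to compound alone, without glutamate (cytotoxicity tested up to 100 µM). Cell injury is read as lactate dehydrogenase released into the culture medium, measured with a cytotoxicity detection kit. LDH from control cultures is set at 100%.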

HT-22 [2] = assay: Neuroprotective activity against glutamate-induced neuronal cell death in mouse HT22 cells at 25 to 50 uM after 24 hrs by LDH-release assay relative to control; type: functional
Summary of the method: (§2)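 HT22 cells exposed to 10 mM glutamate together with compound at 25 or 50 µM for 24 h. Cell death read as LDH released into the culture medium (cytotoxicity detection kit). Control is LDH release from cells incubated without glutamate, set at 100%.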

HT-22 [3] = assay: Neuroprotective activity against glutamate-induced neuronal cell death in mouse HT22 cells after 24 hrs by LDH-release assay; type: functional, cell-based; settings: HT-22, 24 h
Summary of the method: (§3)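 HT22 cells co-incubated 24 h with 10 mM glutamate plus compound at 0, 1.0, 2.5, 5.0, 10 or 25 µM. Cell death is read as LDH released into the medium. Control-culture LDH is set at 100%. IC50 values were estimated from this low-dose series; for some compounds, approximate IC50s were corrected by subtracting suppression of basal, glutamate-independent death.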

HT-22 [4] = assay: Neuroprotective activity against glutamate-induced neuronal cell death in mouse HT22 cells at 1 to 25 uM after 24 hrs by LDH-release assay relative to control; type: functional, cell-based; summary of the method: as §3
HT-22 [5] = assay: Neuroprotective activity against glutamate-induced neuronal cell death in mouse HT22 cells at 2.5 to 10 uM after 24 hrs by LDH-release assay relative to control; type: functional, cell-based; summary of the method: as §3
HT-22 [6] = assay: Neuroprotective activity against glutamate-induced neuronal cell death in mouse HT22 cells at 2.5 to 5 uM after 24 hrs by LDH-release assay relative to control; type: functional, cell-based; summary of the method: as §3
HT-22 [7] = assay: Cytotoxicity against mouse HT22 cells after 24 hrs in absence of glutamate by LDH-release assay relative to control; type: ADME, cell-based; settings: ht-22, 24 h; summary of the method: as §1
HT-22 [8] = assay: Neuroprotective activity against glutamate-induced neuronal cell death in mouse HT22 cells at 50 uM after 24 hrs by LDH-release assay relative to control; type: functional, cell-based
Summary of the method: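 HT22 cells treated 24 h with 10 mM glutamate and compound at 0, 25 or 50 µM. Cell death is read as lactate dehydrogenase released into the culture medium, measured with a cytotoxicity detection kit. LDH of control cultures is set at 100%.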

HT-22 [9] = assay: Neuroprotective activity against glutamate-induced neuronal cell death in mouse HT22 cells at 25 uM after 24 hrs by LDH-release assay relative to control; type: functional; summary of the method: as §2
HT-22 [10] = assay: Neuroprotective activity against glutamate-induced neuronal cell death in mouse HT22 cells at 1 to 10 uM after 24 hrs by LDH-release assay relative to control; type: functional, cell-based; summary of the method: as §3

SMILES | Activity (HT-22 [1]) | Activity (HT-22 [2]) | also measured
CN(C)CCCCCCCC1(C)C(=O)Nc2ccccc21 (centres undefined) | Non-Toxic | inactive | 
CN(C)c1ccc(CCCC2C(=O)Nc3ccc(C(F)(F)F)cc32)cc1 (centres undefined) | Non-Toxic |  | 
COc1ccc2c(c1)C1(CCN(c3ccccc3)CC1)C(=O)N2 | Non-Toxic | inactive | 
COc1ccc2c(c1)C(C)(CCCc1ccc(N(C)C)cc1)C(=O)N2CC(=O)N(C)C (centres undefined) | Non-Toxic |  | 
COCCOc1ccc2c(c1)C(C)(CCCc1ccc(N(C)C)cc1)C(=O)N2 (centres undefined) | Non-Toxic |  | 
COc1ccc(N2C(=O)C(C)(CCCc3ccc(N(C)C)cc3)c3ccccc32)cc1 (centres undefined) | Non-Toxic |  | 
CN(C)c1ccc(CC2C(=O)Nc3ccccc32)cc1 (racemic) | Non-Toxic | Active | IC50 (HT-22 [3]): 7.1 µM; Activity (HT-22 [4]): Active
CN(C)c1ccc(CCCC2C(=O)Nc3ccccc32)cc1 (racemic) | Non-Toxic | Active | Activity (HT-22 [5]): Active; IC50 (HT-22 [3]): 5.5 µM
CN(Cc1ccccc1)c1ccc(CCCC2(C)C(=O)Nc3ccccc32)cc1 (racemic) | Non-Toxic | Active | 
CN(C)c1ccc(CCCCC2C(=O)Nc3ccccc32)cc1 (racemic) | Non-Toxic | Active | 
COc1ccc2c(c1)C(C)(CCCc1ccc(N(C)C)cc1)C(=O)N2 (racemic) [listing 1 of 2 here] | Non-Toxic |  | 
COc1ccc2c(c1)C(C)(CCOc1ccc(N(C)C)cc1)C(=O)N2 (racemic) | Non-Toxic | Active | 
COc1ccc2c(c1)C(C)(CCCc1ccc(N(C)C)cc1)C(=O)N2CC(=O)O (racemic) | Non-Toxic | inactive | 
CN(C)c1ccc(CCCC2(C)C(=O)Nc3ccc(O)cc32)cc1 (racemic) | Non-Toxic | >100% | Activity (HT-22 [6]): Active; Activity (HT-22 [7]): Non-Toxic; IC50 (HT-22 [3]): 1.9 µM
CN(CCCCCC1C(=O)Nc2ccccc21)c1ccccc1 (racemic) | Non-Toxic | Active | 
CCN(CC)c1ccc(CCCC2C(=O)Nc3ccccc32)cc1 (racemic) | Non-Toxic | >100% | Activity (HT-22 [7]): Non-Toxic
CN(C)c1ccc(CCCC2(C)C(=O)Nc3ccccc32)cc1 (racemic) | Non-Toxic | >100% | Activity (HT-22 [7]): Non-Toxic
CN(C)c1ccc(CCC2C(=O)Nc3ccccc32)cc1 (racemic) | Non-Toxic |  | Activity (HT-22 [8]): Active; Activity (HT-22 [9]): inactive
CN(C)c1ccc(C(C)(C)CC2C(=O)Nc3ccccc32)cc1 (racemic) | Non-Toxic |  | 
CN(C)c1ccc(CCCC2C(=O)N(C)c3ccccc32)cc1 (racemic) | Non-Toxic | >100% | Activity (HT-22 [7]): Non-Toxic
CN(C)c1ccc(C(=O)NCCC2C(=O)Nc3ccccc32)cc1 (racemic) | Non-Toxic | inactive | 
CN(C)c1cccc(CCCC2C(=O)Nc3ccccc32)c1 (racemic) | Non-Toxic | >100% | Activity (HT-22 [7]): Non-Toxic
CN(C)c1ccc(CCCC2(C)C(=O)Nc3ccc(F)cc32)cc1 (racemic) | Non-Toxic | >100% | Activity (HT-22 [7]): Non-Toxic; IC50 (HT-22 [3]): 1.2 µM; Activity (HT-22 [10]): Active
COc1ccc2c(c1)C(C)(CCCc1ccc(N(C)C)cc1)C(=O)N2 (racemic) [listing 2 of 2 here] |  | Active | 
COc1ccc2c(c1)C(C)(CCCc1ccc(N(C)C)cc1)C(=O)N2 (stereo in doubt; 8a) |  | Active | 
COc1ccc2c(c1)C(C)(CCCc1ccc(N(C)C)cc1)C(=O)N2 (stereo in doubt; 8b) |  | Active | 
O=C1O[C@H]([C@@H](O)CO)C(O)=C1O [ASCORBIC ACID] |  |  | Activity (HT-22 [9]): 50%
